Experimental data: ChEMBL document CHEMBL1268967, “Synthesis and biological evaluation of furoxan-based nitric oxide-releasing derivatives of glycyrrhetinic acid as anti-hepatocellular carcinoma agents” (Bioorg Med Chem Lett, 2010)
Active and inactive are the calls of the source. No cut-off for these calls is given here.

How the values were obtained:
HepG2 [1] = assay: Antiproliferative activity against human HepG2 cells after 24 hrs by MTT assay; format: functional, cell-based; conditions: HepG2, 24 h
Outline: (§1)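 Cells grown in DMEM with 10% heat-inactivated fetal calf serum at 37 °C, 5% CO2; 3 × 10^5 cells/well plated overnight, then exposed in triplicate to a range of concentrations for 24 h. MTT (5 mg/mL) was added for the final 4 h, formazan dissolved in DMSO, absorbance at 570 nm. IC50 is the mean of dose–response curves from at least three independent experiments.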

Bel-7402 [2] = assay: Antiproliferative activity against human Bel7402 cells after 24 hrs by MTT assay; format: functional, cell-based; conditions: Bel-7402, 24 h; outline: as §1
[3] = Toxicity in human L02 cells assessed as induction of nitric oxide release at 100 uM […] by Griess assay; format: cell-based; conditions: l02, 100 µM
Bel-7402 [4] = assay: Antiproliferative activity against human Bel7402 cells at 10 uM after 24 hrs by MTT assay; format: functional; conditions: for inhibition of growth at 10 µM: Bel-7402, 24 h, read-out: GI
Outline: (§2)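 Cells cultured in DMEM with 10% heat-inactivated fetal calf serum at 37 °C, 5% CO2, plated overnight and then exposed to 10 µM compound for 24 h. MTT was added for the last 4 h, formazan dissolved in DMSO and read at 570 nm. Values are mean % cytotoxicity ± SD from three separate experiments.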

HepG2 [5] = assay: Induction of nitric oxide release in human HepG2 cells at 100 uM […] by Griess assay; format: functional, cell-based
Bel-7402 [6] = assay: Induction of nitric oxide release in human Bel7402 cells at 100 uM […] by Griess assay; format: functional, cell-based
[7] = Antiproliferative activity against human L02 cells at 10 uM after 24 hrs by MTT assay; format: cell-based; conditions: for inhibition at 24 h, 10 µM: L02 cells; for Activity: l02, 24 h, 10 µM; outline: as §2
Bel-7402 [8] = assay: Induction of nitric oxide release in human Bel7402 cells at 10 uM for 24 hrs pretreated with hemoglobin for 1 hr by Griess assay; format: functional, cell-based
Outline: (§3)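 BEL-7402 cells in 24-well plates were pretreated in triplicate with hemoglobin (0, 1, 5, 10 or 20 µM) for 1 h, then given compound at 5 or 10 µM for 24 h. NO in the cells was measured by Griess assay and reported as mean concentration for each condition.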

Bel-7402 [9] = assay: Antiproliferative activity against human Bel7402 cells at 5 uM for 24 hrs pretreated with hemoglobin for 1 hr by MTT assay; format: functional, cell-based
Outline: (§4)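 BEL-7402 cells in 24-well plates were pretreated in triplicate with hemoglobin (0, 1, 5, 10 or 20 µM) for 1 h as an NO scavenger. Compound was then added at 5 or 10 µM for 24 h and cytotoxicity read by MTT. Data are mean % cytotoxicity for each condition.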

Bel-7402 [10] = assay: Antiproliferative activity against human Bel7402 cells at 10 uM for 24 hrs pretreated with hemoglobin for 1 hr by MTT assay; format: functional, cell-based; outline: as §4
Bel-7402 [11] = assay: Induction of nitric oxide release in human Bel7402 cells at 5 uM for 24 hrs pretreated with hemoglobin for 1 hr by Griess assay; format: functional, cell-based; outline: as §3

SMILES	IC50 (HepG2 [1]) [µM]	IC50 (Bel-7402 [2]) [µM]	further results
COC(=O)[C@@]1(C)CC[C@]2(C)CC[C@]3(C)C(=CC(=O)[C@@H]4[C@@]5(C)CC[C@H](OC(=O)CCC(=O)OCCCOc6no[n+]([O-])c6S(=O)(=O)c6ccccc6)C(C)(C)[C@@H]5CC[C@]43C)[C@@H]2C1	13.4	9.22	
CC1(C)[C@@H](O)CC[C@]2(C)[C@H]3C(=O)C=C4[C@@H]5C[C@@](C)(C(=O)NCC(=O)OCC#CCOc6no[n+]([O-])c6S(=O)(=O)c6ccccc6)CC[C@]5(C)CC[C@@]4(C)[C@]3(C)CC[C@@H]12	3.39	0.84	Activity [3]: Non-toxic; inhibition of growth at 10 µM (Bel-7402 [4]): > 83.5%; Activity (HepG2 [5]): Active; Activity (Bel-7402 [6]): Active; inhibition at 24 h, 10 µM [7]: < 18%
COc1cccc2c1C(=O)c1c(O)c3c(c(O)c1C2=O)C[C@@](O)(C(=O)CO)C[C@@H]3O[C@H]1C[C@H](N)[C@H](O)[C@H](C)O1 [DOXORUBICIN]	2.03	0.9	
CC1(C)[C@@H](O)CC[C@]2(C)[C@H]3C(=O)C=C4[C@@H]5C[C@@](C)(C(=O)NCC(=O)OCCCOc6no[n+]([O-])c6S(=O)(=O)c6ccccc6)CC[C@]5(C)CC[C@@]4(C)[C@]3(C)CC[C@@H]12	3.79	0.43	Activity [3]: Non-toxic; inhibition of growth at 10 µM (Bel-7402 [4]): > 83.5%; Activity (HepG2 [5]): Active; Activity (Bel-7402 [6]): Active; inhibition at 24 h, 10 µM [7]: < 18%
CC1(C)[C@@H](O)CC[C@]2(C)[C@H]3C(=O)C=C4[C@@H]5C[C@@](C)(C(=O)NCC(=O)OCCCCOc6no[n+]([O-])c6S(=O)(=O)c6ccccc6)CC[C@]5(C)CC[C@@]4(C)[C@]3(C)CC[C@@H]12	6.78	0.25	growth inhibition (GI) (Bel-7402 [8]): inactive; Activity [3]: Non-toxic; inhibition of growth at 10 µM (Bel-7402 [4]): > 83.5%; Activity (HepG2 [5]): Active; Activity (Bel-7402 [9]): inactive; Activity (Bel-7402 [6]): Active; Activity (Bel-7402 [10]): inactive; growth inhibition (GI) (Bel-7402 [11]): inactive; inhibition at 24 h, 10 µM [7]: < 18%
CC(O)CCOc1no[n+]([O-])c1S(=O)(=O)c1ccccc1 (centres undefined)			growth inhibition (GI) (Bel-7402 [4]): Active; Activity [7]: Toxic
CC(=O)O[C@H]1CC[C@]2(C)[C@H]3C(=O)C=C4[C@@H]5C[C@@](C)(C(=O)OCCCOc6no[n+]([O-])c6S(=O)(=O)c6ccccc6)CC[C@]5(C)CC[C@@]4(C)[C@]3(C)CC[C@H]2C1(C)C	11.5	15.3	
O=S(=O)(c1ccccc1)c1c(OCCCCO)no[n+]1[O-]			growth inhibition (GI) (Bel-7402 [4]): Active; Activity [7]: Toxic
COC(=O)[C@@]1(C)CC[C@]2(C)CC[C@]3(C)C(=CC(=O)[C@@H]4[C@@]5(C)CC[C@H](OC(=O)CCC(=O)OCCCCOc6no[n+]([O-])c6S(=O)(=O)c6ccccc6)C(C)(C)[C@@H]5CC[C@]43C)[C@@H]2C1	36.5	8.2	
O=S(=O)(c1ccccc1)c1c(OC/C=C/CO)no[n+]1[O-]			growth inhibition (GI) (Bel-7402 [4]): Active; Activity [7]: Toxic
CC(=O)O[C@H]1CC[C@]2(C)[C@H]3C(=O)C=C4[C@@H]5C[C@@](C)(C(=O)OCCOc6no[n+]([O-])c6S(=O)(=O)c6ccccc6)CC[C@]5(C)CC[C@@]4(C)[C@]3(C)CC[C@H]2C1(C)C	14.7	3.84	
O=S(=O)(c1ccccc1)c1c(OCC#CCO)no[n+]1[O-]			growth inhibition (GI) (Bel-7402 [4]): Active; Activity [7]: Toxic
O=S(=O)(c1ccccc1)c1c(OCCCO)no[n+]1[O-]			growth inhibition (GI) (Bel-7402 [4]): Active; Activity [7]: Toxic
CC1(C)[C@@H](O)CC[C@]2(C)[C@H]3C(=O)C=C4[C@@H]5C[C@@](C)(C(=O)O)CC[C@]5(C)CC[C@@]4(C)[C@]3(C)CC[C@@H]12 [ENOXOLONE]	> 50	> 50	

Continued by falling IC50 (HepG2 [1]), values first:

IC50 (HepG2 [1]) [µM]	IC50 (Bel-7402 [2]) [µM]	SMILES	further results
31.4	21.4	CC(=O)O[C@H]1CC[C@]2(C)[C@H]3C(=O)C=C4[C@@H]5C[C@@](C)(C(=O)OCCOCCOc6no[n+]([O-])c6S(=O)(=O)c6ccccc6)CC[C@]5(C)CC[C@@]4(C)[C@]3(C)CC[C@H]2C1(C)C	
23.7	14.2	CC(=O)O[C@H]1CC[C@]2(C)[C@H]3C(=O)C=C4[C@@H]5C[C@@](C)(C(=O)NCCOc6no[n+]([O-])c6S(=O)(=O)c6ccccc6)CC[C@]5(C)CC[C@@]4(C)[C@]3(C)CC[C@H]2C1(C)C	
18.2	7.85	COC(=O)[C@@]1(C)CC[C@]2(C)CC[C@]3(C)C(=CC(=O)[C@@H]4[C@@]5(C)CC[C@H](OC(=O)CCC(=O)OCCOc6no[n+]([O-])c6S(=O)(=O)c6ccccc6)C(C)(C)[C@@H]5CC[C@]43C)[C@@H]2C1	
15.7	19.9	COC(=O)[C@@]1(C)CC[C@]2(C)CC[C@]3(C)C(=CC(=O)[C@@H]4[C@@]5(C)CC[C@H](OC(=O)CCC(=O)OCCOCCOc6no[n+]([O-])c6S(=O)(=O)c6ccccc6)C(C)(C)[C@@H]5CC[C@]43C)[C@@H]2C1	
11.6	13.4	COC(=O)[C@@]1(C)CC[C@]2(C)CC[C@]3(C)C(=CC(=O)[C@@H]4[C@@]5(C)CC[C@H](OC(=O)CCC(=O)OCC#CCOc6no[n+]([O-])c6S(=O)(=O)c6ccccc6)C(C)(C)[C@@H]5CC[C@]43C)[C@@H]2C1	
9.06	1.38	CC1(C)[C@@H](O)CC[C@]2(C)[C@H]3C(=O)C=C4[C@@H]5C[C@@](C)(C(=O)NCC(=O)OCCOc6no[n+]([O-])c6S(=O)(=O)c6ccccc6)CC[C@]5(C)CC[C@@]4(C)[C@]3(C)CC[C@@H]12	
7.5	15	CC(=O)O[C@H]1CC[C@]2(C)[C@H]3C(=O)C=C4[C@@H]5C[C@@](C)(C(=O)OCC#CCOc6no[n+]([O-])c6S(=O)(=O)c6ccccc6)CC[C@]5(C)CC[C@@]4(C)[C@]3(C)CC[C@H]2C1(C)C	
7.4	2.47	CC1(C)[C@@H](O)CC[C@]2(C)[C@H]3C(=O)C=C4[C@@H]5C[C@@](C)(C(=O)NCCOc6no[n+]([O-])c6S(=O)(=O)c6ccccc6)CC[C@]5(C)CC[C@@]4(C)[C@]3(C)CC[C@@H]12	
6.4	9.47	CC(=O)O[C@H]1CC[C@]2(C)[C@H]3C(=O)C=C4[C@@H]5C[C@@](C)(C(=O)NCC(=O)OCCOCCOc6no[n+]([O-])c6S(=O)(=O)c6ccccc6)CC[C@]5(C)CC[C@@]4(C)[C@]3(C)CC[C@H]2C1(C)C	
5.18	3.78	CC1(C)[C@@H](O)CC[C@]2(C)[C@H]3C(=O)C=C4[C@@H]5C[C@@](C)(C(=O)NCC(=O)OCCOCCOc6no[n+]([O-])c6S(=O)(=O)c6ccccc6)CC[C@]5(C)CC[C@@]4(C)[C@]3(C)CC[C@@H]12	
2.9	2.94	COC(=O)[C@@]1(C)CC[C@]2(C)CC[C@]3(C)C(=CC(=O)[C@@H]4[C@@]5(C)CC[C@H](OC(=O)CCC(=O)NCCOc6no[n+]([O-])c6S(=O)(=O)c6ccccc6)C(C)(C)[C@@H]5CC[C@]43C)[C@@H]2C1	
